Results on 24 sequences are retold here after the EternaBench riboswitch data.

This data set deals with MS2 coat protein. Briefly: apparent Kd, MS2 coat protein; higher = weaker binding; RNA-MaP array; FMN 200 µM where present. Put shortly: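 Designs on Illumina sequencing-chip clusters, transcribed by stalled E. coli RNA polymerase, were exposed to SNAP-549-labelled MS2 coat protein in doubling steps from 0.7 or 1.5 nM up to 3 µM, without and then with constant ligand. The buffer held 100 mM Tris-HCl pH 7.5, 80 mM KCl, 4 mM MgCl2, BSA, DTT, yeast tRNA and Tween-20. Apparent Kd values are medians of filtered per-cluster binding-curve fits to green signal normalised to red-channel RNA signal and control-cluster median Fmax.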

The mark [1] stands for this setting: designed as: ON switch for flavin mononucleotide, no ligand.
The mark [2] stands for this setting: ligand present: flavin mononucleotide, designed as: ON switch for flavin mononucleotide.
Where [3] appears, read: designed as: OFF switch for flavin mononucleotide, no ligand.
The mark [4] stands for this setting: ligand present: flavin mononucleotide, designed as: OFF switch for flavin mononucleotide.

Broadly, the apparent Kd is the concentration giving half-maximal binding under the conditions of the assay. “UGGUACUAGGGAGGAUAUGGGAAGAUACAUGAGGAUCACCCAUGUCUAAGAAUGCCGAGAGGCAACUAGAAGGCCCUAGUACCU”: the “apparent Kd” value is 98.3 nM under setting [1] and 496 nM under setting [2].
Taken in the same sequence, the figures for “AUUGGUGAGUAGAAGGUACGAUAUUAGUUAUAGUAAGGAUAUACUAACAUGAGGAUCACCCAUGUAUAAAUGGAUAAAUUAUCU” were 11.7 nM and 8.98 nM.
Turning to “UCCCGUUGUCAGAAGGCUCCUCGUAACCCGAGGAGAGGAUAUGACACAUGAGGAUCACCCAUGUGCCCGGUCGUGACAAAGGUG”, the “apparent Kd” value reads like this: under setting [3], 11.7 nM; under setting [4], 158 nM.
In the same order, the values of “AAGAAGUGAGGAUAUCGUGCUCGUCACUUGCGUGAUGAGUACGAGAAGGCACAUGAGGAUCACCCAUGUAAAGA” are 37.6 nM and 46.1 nM.
In the same order, the values of “UCUUUCCGGAAUAUAAGUUGACUUCAGGAUAUCACAUGAGGAUCACCCAUGUGAUGCUUUAUUGCUGAGAAGGGAAGUCAUACC” are 11.7 nM and 38.6 nM.
Taken in the same sequence, the figures for “UGCGCCAGAGGAUAUCGGGCUCGCAACAUGAGGAUCACCCAUGUAGUAUGGUCUUAUUUUCGAGAAGGCUGUCGUU” were 20.9 nM and 17.4 nM.
“GAUCACUGAGGAUAUACGCAGAUACAAAGUAUCUGAUUGUGACAUGAGGAUCACCCAUGUAGAAGGCAGAGGUC”: the “apparent Kd” value is, setting by setting: under setting [3], 37.2 nM; under setting [4], 124 nM.
In the same order, the values of “UAGAGCGCUUGAGGAUAUCGCUUUGUGAUGGUACUCAUGCUUGUUACAUGAGGAUCACCCAUGUGCGAGAAGGCAGGCCGUUAG” are 59.3 nM and 12.6 nM.
As to “UUGGACGUCGUAGGAUAUGUAGGAUAUUCCUACAUGAGGAUCACCCAUGUUGACAUGGAAGACGGACAGAAGGACGAUGUCCAU”, the “apparent Kd” value came to 490 nM under setting [1] and 12.8 nM under setting [2].
Taken in the same sequence, the figures for “UUGCCUCAGAACAUGAGGAUCACCCAUGUGCUGCGGGCAACGUAGGAUAUGAUGGUGUGACACCAUCAGAAGGAUGAUGGUACC” were 5.97 nM and 5.81 nM.
In the same order, the values of “GGCGGGCGAAACAUGAGGAUCACCCAUGUGUUAUACUUAAUAUAGGAUAUGUUUAUACUUUUUGGGCAGAAGGAUGCGCCUGCC” are 37.9 nM and 33.4 nM.
Turning to “AAAACGUGAGGAUAUACAUGAGGAUCACCCAUGUGAAACAGGAAAAACUGAAAGAAAAGUAGAAGGCACGAAAA”, the “apparent Kd” value runs as follows: under setting [3], 33.4 nM; under setting [4], 50.1 nM.
Taken in the same sequence, the figures for “CUUUUGUGAGGAUAUCAGUAGUAAAAAAAUAAAAUUAUUACUGAGAAGGCACAUGAGGAUCACCCAUGUUCCUC” were 34 nM and 196 nM.
In the same order, the values of “CCCACACUUGUGAGGAUAUGGAUAGCUGCUGCUGAUUAGAAGGCACAUGAGGAUCACCCAUGUCACCCUCAUGG” are 278 nM and 255 nM.
As to “UUGGACGUCGUAGGAUAUGUAGGAUAUUCCUACAUGAGGAUCACCCAUGUUUACAUGGAAGAAGGACAGAAGGACGAUGUCCAU”, the “apparent Kd” value runs as follows: under setting [1], 1320 nM; under setting [2], 14.5 nM.
Consider “UGGCUACAUGAGGAUCACCCAUGUCAGGAUAUGCCGUCGGCUUGCGUUCGUCGUUCGGGUAGAAGGGACUGCGG”, for which the “apparent Kd” value is 85.3 nM under setting [3] and 106 nM under setting [4].
Taken in the same sequence, the figures for “CUAUUGGCAGGAUAUGCUUUUUUAGACAUGAGGAUCACCCAUGUGAUGAAUAUUGGGUUUGCAGAAGGGCCUGAAU” were 75.1 nM and 111 nM.
In the same order, the values of “GCACUUAGAGAUUUACCGUUACUAACAUGAGGAUCACCCAUGUAGGAUAUGCUAAUAGUAUUGAAGCAGAAGGACACUAAGUGC” are 5 nM and 5.18 nM.
In the same order, the values of “AAGUUCUGAGGAUAUACAUAGAUUUACAUGAGGAUCACCCAUGUUCCUCUAUGUAUUAAUGUAGAAGGCAGAAGAA” are 24.4 nM and 185 nM.
Take “GUACGUGGACAGAAGGCGACAUGAGGAUCACCCAUGUUGGCUCGCGUAUGAGCAAUCCGCAUGAUUGAGGAUAUGUCUGCGGGC”: the “apparent Kd” value is, setting by setting: under setting [3], 9.05 nM; under setting [4], 49.7 nM.
In the same order, the values of “UGAAAUCAUGUAGGAUAUGCAUGGCGAAGCUACGCAGAAGGACAUGAGGAUCACCCAUGUUAUGGCUACCCAGUUCGGUGGCAA” are 51.8 nM and 117 nM.
As for “AUUAUUAAGGUAGGAUAUAGUAAAAUAAUUUAAUUAGAAGGAUCUCACAUGAGGAUCACCCAUGUAAGAGGAUCACCCAUGUAU”, the “apparent Kd” value was determined as 10.8 nM under setting [3] and 9.53 nM under setting [4].
In the same order, the values of “AUCUUUAACAUAGGAUAUAGUAUGAAGGUUUAUUUAGAAGGAUGUCACAUGAGGAUCACCCAUGUAAUAGGAUUACCCAUGUAU” are 29.8 nM and 21.9 nM.
Take “GCCAUCACAUGAGGAUAUGCUCGGGUUUCCCGAGCAGAAGGCAUGUCAUAAGACAUGAGGAUCACCCAUGUAGUUAAGAUGGCA”: the “apparent Kd” value under setting [1] came to 399 nM and the “apparent Kd” value under setting [2] amounted to 14.5 nM.
